The values below come from PubChem BioAssay.

A word on the inhibition: it is the drop in the measured response relative to a control, in per cent.

A short description of assay [1]: inhibitors of TNFa-induced NFkB p65 translocation, primary screen, imaging, HUVEC, MLSMR starter and 10KST1 sets (AID 438;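 active means inhibition above 20% together with a positive visual image hit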;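 further: compound added about 3h40 before a 20 min TNFalpha stimulation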;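 on inhibition: signal is the nuclear over cytoplasmic p65 intensity ratio per well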). To be noted: HUVEC TNFa-induced p65 nuclear translocation; cell count: measured here: nuclei count (cytotoxicity indicator), at 2.08 µM; inhibition: at 2 µM, stronger effect = higher value, 0% TNFa-plus-vehicle, 100% no-TNFa wells.
Assay [2] is described as follows: endothelial E-selectin expression blockers – imaging, HUVEC, immunofluorescence, MLSMR starter and 10KST1 sets, primary screen (AID 487;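 active means visually confirmed hit in the image check and inhibition above 20%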;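 on inhibition: signal is fraction of cell area covered by stained E-selectin grains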;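 on nuclei count: 100% = median nuclei count of all wells on the same plate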). To be noted: HUVEC TNFalpha-induced E-selectin immunofluorescence imaging, at 2 µM; inhibition: stronger effect = higher value; nuclei count: measured here: cell number, toxicity.
Assay [3] is described as follows: Primary imaging screen for DUSP6 inhibitors that restore phospho-Erk in transfected HeLa cells, chemical complementation (AID 609;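 active means compounds giving at least 50% inhibition in the cell-based MKP-3 phosphatase rescue imaging test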;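 on inhibition: phospho-Erk level distribution per well compared with pooled transfected vehicle control wells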). Particulars: HeLa MKP-3 transfected, phospho-Erk imaging KS statistic, at 10 µM, cells stimulated with TPA for 15 min.
The target of assay [4] is Dual specificity protein phosphatase 6 (Homo sapiens) (UniProt Q16828). Described as above. Particulars: HeLa MKP-3 transfected, phospho-Erk imaging KS statistic; at 10 µM; stronger effect = higher value; cells stimulated with TPA for 15 min.
Chain of Dual specificity protein phosphatase 6 (Homo sapiens) (Q16828 whole entry, looked up): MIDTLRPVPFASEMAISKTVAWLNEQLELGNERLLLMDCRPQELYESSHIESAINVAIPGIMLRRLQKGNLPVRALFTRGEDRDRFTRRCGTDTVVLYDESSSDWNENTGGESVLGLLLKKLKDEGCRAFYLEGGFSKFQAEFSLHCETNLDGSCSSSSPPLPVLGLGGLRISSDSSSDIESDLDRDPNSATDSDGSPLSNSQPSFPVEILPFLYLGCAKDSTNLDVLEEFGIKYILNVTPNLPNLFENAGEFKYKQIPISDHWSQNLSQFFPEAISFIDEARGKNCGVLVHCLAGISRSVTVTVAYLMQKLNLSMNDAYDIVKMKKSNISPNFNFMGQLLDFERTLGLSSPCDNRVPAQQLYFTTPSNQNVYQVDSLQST
Assay [5] deals with Voltage-gated potassium channel subunit beta-2 (Rattus norvegicus) (UniProt P62483). The assay is described as follows: inhibitors of rat Kvbeta2 reductase activity – biochemical, NADPH fluorescence, primary screen (AID 622;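 active means fluorescence slope higher than the sample average by over 3 SD, cut at about -0.22 in these data, passing the limit was not always enough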;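 further: slope of raw intensity against log time taken from 70 to 1610 s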). Particulars: recombinant KvBeta, 4-cyanobenzaldehyde reduction, at 10 µM, stronger effect = higher value.
Chain of Voltage-gated potassium channel subunit beta-2 (Rattus norvegicus) (P62483 whole entry, looked up): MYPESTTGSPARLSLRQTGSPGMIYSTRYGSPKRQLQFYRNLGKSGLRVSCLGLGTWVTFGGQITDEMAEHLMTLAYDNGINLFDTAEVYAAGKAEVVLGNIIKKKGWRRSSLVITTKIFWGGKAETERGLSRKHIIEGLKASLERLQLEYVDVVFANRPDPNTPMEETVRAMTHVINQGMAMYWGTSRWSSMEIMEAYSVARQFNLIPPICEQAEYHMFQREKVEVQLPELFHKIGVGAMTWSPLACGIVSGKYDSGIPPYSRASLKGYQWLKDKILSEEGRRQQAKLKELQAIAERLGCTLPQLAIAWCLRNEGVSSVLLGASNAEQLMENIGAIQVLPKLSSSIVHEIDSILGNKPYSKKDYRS
Assay [6] has the same target. The assay is described as follows: enhancers of rat Kvbeta2 NADPH turnover – biochemical, NADPH fluorescence, primary screen (AID 623;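 active means NADPH fluorescence slope more negative than the mean of all samples by about 3 SD, 99.7% confidence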;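 further: fluorescence intensity change per second fitted from 20 to 320 s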). Particulars: Recombinant KvBeta, NADPH fluorescence decrease slope, 10 min; at 10 µM; stronger effect = lower value.
In assay [7] the target is Muscarinic acetylcholine receptor M4 (Homo sapiens) (UniProt P08173). As to the kind of experiment: M4-linked GIRK flux change, two-sided – cell-based, HEK293 M4/GIRK, thallium flux, BTC-AM, M4 allosteric agonist project, primary screen (AID 625;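 active means fluorescence slope after compound addition differing from the mean of all tested samples at 99.7% confidence, mostly higher but some lower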;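 further: thallium influx through GIRK channels coupled to M4 in HEK293 cells with BTC-AM dye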). Particulars: at 10 µM, actives lie on both sides. The essentials: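 assay system = HEK293 cells with M4 receptor and GIRK channels | medium = pH 7.3 thallium assay buffer | doses = 10 µM final, single point | timing = cells overnight at 37 °C, BTC-AM loading 1 h, reads 2 min total | signal = BTC-AM fluorescence, 1 Hz kinetic reads | read-out = post-addition slope, 15–24 s, of baseline-normalized fluorescence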
Chain of Muscarinic acetylcholine receptor M4 (Homo sapiens) (P08173 whole entry, looked up): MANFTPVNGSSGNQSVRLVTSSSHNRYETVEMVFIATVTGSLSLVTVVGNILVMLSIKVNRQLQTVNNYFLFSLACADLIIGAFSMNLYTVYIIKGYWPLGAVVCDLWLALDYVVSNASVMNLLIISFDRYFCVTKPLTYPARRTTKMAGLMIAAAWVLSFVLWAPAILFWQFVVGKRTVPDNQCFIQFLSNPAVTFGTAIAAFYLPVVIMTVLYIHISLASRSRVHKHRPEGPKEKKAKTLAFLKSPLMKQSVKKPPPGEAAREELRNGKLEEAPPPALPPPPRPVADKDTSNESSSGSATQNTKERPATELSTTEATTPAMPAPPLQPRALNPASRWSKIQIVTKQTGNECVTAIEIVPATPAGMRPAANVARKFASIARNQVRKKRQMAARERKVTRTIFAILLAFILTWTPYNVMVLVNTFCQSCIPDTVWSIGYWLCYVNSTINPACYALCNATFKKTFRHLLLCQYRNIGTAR

Assay [8] is described as follows: inhibitors of larval lipid processing in zebrafish, primary screen, whole organism, PED6 fluorescence, gall bladder and intestine (AID 686;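 active means a full or partial loss of lipid-probe fluorescence in the fish gall bladder, intestine or both, judged by eye; inactive means no fluorescence loss, or compound toxic to the fish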;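 further: larvae 5 to 7 days old with five fish per well; signal comes from phospholipase A2 cleavage of quenched PED6 carried via bile; overnight exposure to compound and PED6 before scoring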). Particulars: Zebrafish larvae PED6 lipid processing, fluorescence scoring; screened at 20 µM (by protocol). The essentials: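 Also added: quenched phospholipase substrate PED6, 100 nM final, ingested by larvae; System: zebrafish larvae, 5-7 d; Quantity: 5 larvae per well; Compound: 20 µM single dose; Schedule: overnight compound and PED6 incubation; Read-out: visual per-well fluorescence inhibition score; Measured by: By-eye fluorescence microscopy; Medium: E3.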

Assay [9] in a line: loss of swimming-algae plug formation – whole organism, Chlamydomonas reinhardtii, WT vs cilia-less mutant, absorbance, 96-well, primary screen (AID 463189).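 Further: 0% = wild type cc124 cells in DMSO and 100% = ciliumless bld1 mutant cells.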 Particulars: Chlamydomonas reinhardtii gravitaxis, OD600 absorbance, 2 days; at 10 µM; stronger effect = higher value.
[10] abbreviates: measured here: cell density z-score.
Setting [11] is: measured here: nuclear c-Myc green intensity z-score.
Setting [12] is: measured here: nuclear pErk red intensity z-score, stronger effect = higher value.

Calls of active or inactive are those of the source.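 How the source made its calls, unless noted: active means inhibition at or above 50% relative to wild type and mutant plate controls; inactive means inhibition below 50%.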

For `COC(=O)CSc1nc(C)c(Oc2ccccc2)c(=O)[nH]1`, the cell count in [1] came to 726. The inhibition was 7.2% (inactive) in assay [1], -102% (inactive) in [2], -2.09% (inactive) in assay [4] and -8.15% (inactive) in assay [9]. This molecule registered a nuclei count in [2] of 162%. Moreover, the z-score in assay [3] (setting [10]) was -1.93; in assay [3] (setting [11]) it was 2.21; in assay [3] (setting [12]), -0.257. Also, the fluorescence slope in [5] was -0.424 (inactive); in assay [7], 0.00506 (inactive). Further, the NADPH fluorescence slope in assay [6] is -5.8e-05 (inactive). The molecule was classed as inactive in assay [8].
In the case of `COCc1n[nH]c(=S)n1-c1cccc2ccccc12`, the cell count in [1] turned out to be 533. In addition, the inhibition is -1.3% (inactive) in assay [1], -25.8% (inactive) in assay [2], 5.95% (inactive) in [4] and 4.29% (inactive) in [9]. This molecule returned a nuclei count in [2] of 173%. In addition, the figures for the z-score in [3] (setting [10]), in assay [3] (setting [11]) and in assay [3] (setting [12]) were 0.455, 0.388 and 0.964, respectively. Besides, the values for the fluorescence slope in assay [5] and in assay [7] were -0.415 (inactive) and 0.00527 (inactive), respectively. In addition, the NADPH fluorescence slope in assay [6] was -4.6e-05 (inactive). Also, the molecule was classed as inactive in assay [8].
For `Cn1c(N2CCN(c3ccccn3)CC2)nc2c1c(=O)n(Cc1ccc(Cl)cc1)c(=O)n2C`, the cell count in [1] was 678. Further, the inhibition in assay [1] is 5.8% (inactive); in assay [2], -153% (inactive); in assay [4], 27.8% (inactive); in [9], 24.6% (inactive). In [2], this molecule registered a nuclei count of 180%. Also, the z-score is -0.409 in assay [3] (setting [10]), -1.46 in assay [3] (setting [11]) and -0.591 in assay [3] (setting [12]). For the same molecule, the results for the fluorescence slope in [5] and in assay [7] were -0.498 (inactive) and 0.00592 (inactive), respectively. The NADPH fluorescence slope in [6] is -2.6e-05 (inactive). The call in [8] was inactive.
Turning to `C#CC1CN(Cc2ccccc2)CC(C#C)N1C` (centres undefined), the cell count in [1] came out at 690. Moreover, the inhibition in assay [1] was -3% (inactive); in assay [2], 9% (inactive); in assay [4] it was -7.67% (inactive); in [9], -0.669% (inactive). Also, the nuclei count in [2] was found to be 156%. Also, the z-score in assay [3] (setting [10]) is -0.126; in assay [3] (setting [11]), -0.517; in assay [3] (setting [12]) it was 1.32. Also, the fluorescence slope in [5] was -0.44 (inactive); in assay [7], 0.00453 (inactive). The NADPH fluorescence slope in assay [6] is -3.5e-05 (inactive). The molecule was called inactive in assay [8].
Turning to `COc1ccc(/C(O)=C2\C(=O)C(=O)N(Cc3ccco3)C2c2cc(OC)ccc2OC)cc1` (centres undefined), the cell count in assay [1] was found to be 613. Further, the inhibition is -13.1% (inactive) in assay [1], -6% (inactive) in assay [2], 5.42% (inactive) in assay [4] and -2.62% (inactive) in assay [9]. Besides, the nuclei count in assay [2] came out at 161%. The z-score is 0.378 in assay [3] (setting [10]), -0.392 in assay [3] (setting [11]) and -0.39 in assay [3] (setting [12]). Also, the fluorescence slope in [5] is -0.452 (inactive); in assay [7], 0.00573 (inactive). Besides, the NADPH fluorescence slope in assay [6] is -1.6e-05 (inactive). Moreover, the outcome in assay [8] was inactive.
Consider `CC1(C)Cc2c(C#N)c(N3CCN(C(=O)c4ccccc4)CC3)nc(-c3ccco3)c2CS1`, for which the cell count in assay [1] was determined as 640. Besides, the inhibition in assay [1] is -9% (inactive); in assay [2], -74.3% (inactive); in assay [4], 19.1% (inactive); in assay [9] it was 7.79% (inactive). The molecule further came in with a nuclei count in assay [2] of 156%. The z-score was 0.833 in [3] (setting [10]), 0.824 in [3] (setting [11]) and -0.638 in [3] (setting [12]). The fluorescence slope in assay [5] is -0.401 (inactive); in [7], 0.0059 (inactive). Besides, the NADPH fluorescence slope in assay [6] was -2.5e-05 (inactive). Also, in assay [8], the molecule was called inactive.
As to `CCOC(=O)C1=C(N)n2c(s/c(=C\c3ccco3)c2=O)=C(C(=O)OC(C)C)C1c1ccco1` (centres undefined), the cell count in [1] is 383. The inhibition in assay [1] was -7.4% (inactive); in [2], -126% (inactive); in [4], -4.59% (inactive); in [9], 27.2% (inactive). Further, in [2], the nuclei count is 166%. Also, the z-score in [3] (setting [10]) is 0.588; in [3] (setting [11]), -1.67; in assay [3] (setting [12]) it was 1.18. Moreover, the fluorescence slope is -0.46 (inactive) in assay [5] and 0.00444 (inactive) in [7]. Also, the NADPH fluorescence slope in assay [6] is -7.4e-05 (inactive). In addition, the molecule was classed as inactive in [8].
As to `COC(=O)Sc1nc(N2CCOCC2)c2c(c1C#N)CC(C)(C)OC2`, the cell count in [1] is 565. The inhibition in assay [1] was -2% (inactive); in assay [2], -116% (inactive); in assay [4], 3.42% (inactive); in assay [9], 24.4% (inactive). Besides, the nuclei count in assay [2] stood at 132%. For the same molecule, the z-score is 0.0433 in assay [3] (setting [10]), -0.438 in [3] (setting [11]) and 1.3 in assay [3] (setting [12]). Moreover, the fluorescence slope in assay [5] is -0.49 (inactive); in assay [7], 0.00476 (inactive). The NADPH fluorescence slope in assay [6] was -0.000143 (inactive). Also, the molecule was called inactive in assay [8].
As for `Cc1nn(C)cc1/C=N/n1nnnc1N`, the cell count in assay [1] was found to be 680. For the same molecule, the inhibition is -10.2% (inactive) in assay [1], -45.8% (inactive) in [2], 4.37% (inactive) in assay [4] and 11.8% (inactive) in assay [9]. In assay [2], this molecule displayed a nuclei count of 155%. Moreover, the values for the z-score in assay [3] (setting [10]), in assay [3] (setting [11]) and in assay [3] (setting [12]) were 0.00474, -1.39 and 0.944, respectively. Moreover, the fluorescence slope in [5] was -0.487 (inactive); in [7], 0.00512 (inactive). Further, the NADPH fluorescence slope in [6] was -3.8e-05 (inactive). The molecule was called inactive in assay [8].
Consider `Cc1nnc2n(C3CCCCC3)c(=O)c3c4c(sc3n12)COC(C)(C)C4`, for which the cell count in [1] worked out at 471. Also, the inhibition in [1] was -0.7% (inactive); in assay [2], -19% (inactive); in [4], -3.97% (inactive); in [9], 11.1% (inactive). In [2], this molecule gave a nuclei count of 96.4%. In addition, the values for the z-score in assay [3] (setting [10]), in [3] (setting [11]) and in assay [3] (setting [12]) were -2.3, 1.13 and -0.467, respectively. In addition, the fluorescence slope in [5] was -0.389 (inactive); in assay [7] it was 0.00567 (inactive). In addition, in assay [6], the NADPH fluorescence slope is 7.7e-06 (inactive). The result in [8] was inactive.
For the molecule `Cc1cc2c(C)nc(Cc3ccccc3)nc2o1`, in assay [1], the cell count was 561. Besides, the inhibition in assay [1] is -5.5% (inactive); in assay [2], -85.6% (inactive); in assay [4] it was 11.9% (inactive); in assay [9], 16.9% (inactive). In assay [2], this molecule registered a nuclei count of 149%. Also, the z-score in assay [3] (setting [10]) is -0.156; in assay [3] (setting [11]), 0.673; in [3] (setting [12]), 0.277. The fluorescence slope was -0.438 (inactive) in assay [5] and 0.00471 (inactive) in assay [7]. For the same molecule, the NADPH fluorescence slope in assay [6] is -7.2e-05 (inactive). Also, in [8], the outcome was inactive.
As for `Nc1c2c(nc3ccccc13)N(c1ccccc1)CC2`, in [1], the cell count was determined as 585. Besides, the inhibition in assay [1] was 0.4% (inactive); in assay [2], 60.7% (active); in assay [4] it was -2.09% (inactive); in [9], 15.7% (inactive). Moreover, in assay [2], the nuclei count worked out at 92.9%. Besides, the values for the z-score in assay [3] (setting [10]), in [3] (setting [11]) and in [3] (setting [12]) were 0.356, -0.531 and -0.713, respectively. Moreover, the fluorescence slope in [5] was -0.0969 (active); in [7], 0.00425 (inactive). Further, in [6], the NADPH fluorescence slope was -1.3e-05 (inactive). For the same molecule, the outcome in assay [8] is “inactive; toxic”.
With `O=C(Oc1cccnc1)c1ccco1`, the cell count in [1] came to 545. Besides, the inhibition in [1] is -0.5% (inactive); in assay [2], 2.1% (inactive); in assay [4], -3.95% (inactive); in assay [9], -17% (inactive). The molecule further showed a nuclei count in assay [2] of 99%. Also, the z-score in [3] (setting [10]) was -1.51; in [3] (setting [11]) it was 1.45; in assay [3] (setting [12]), 1.18. Also, the figures for the fluorescence slope in assay [5] and in assay [7] were -0.449 (inactive) and 0.00414 (inactive), respectively. The NADPH fluorescence slope in assay [6] was -4.3e-05 (inactive). The molecule was called inactive in assay [8].
